# Assay results gathered from unrelated publications.
# Compare with care: the assays were run in different laboratories.
# Target: Sodium-dependent noradrenaline transporter (SLC6A2, Homo sapiens, UniProt P23975)
Structure (SMILES),effect on,action,method,cell line,concentration,inhibition
COc1ccc(S(=O)(=O)N2CCCCC2)cc1C,ligand displacement,,radioligand,,10 µM,< 30%
COCc1c(-c2cc3cc(C)cc(OC)c3s2)c2c(N)ncnn2c1CN1CCNC(=O)C1,ligand displacement,,radioligand,,10 µM,47%
COc1ccc(C(CN(C)C)C2(O)CCCCC2)cc1 (stereo not drawn),transporter uptake,inhibitor,,HEK293,1 µM,28.8%
Cc1noc([C@H]2C[C@@H](c3ccc(C(F)(F)F)cc3)CN(C(=O)N3CCS(=O)(=O)C3)C2)n1,cell-free assay,,,,10 µM,-20.2%
O=C(Nc1cccnn1)N1CCN([C@@H]2CCOc3cc(C(F)(F)F)ccc32)CC1,ligand displacement,,,,20 µM,15%
CS(=O)(=O)N1CCCC(NC(=O)[C@H](CCC2CCCCC2)NC(=O)c2ccc(CNC(=O)c3cnc4ccccn34)cc2)C1 (stereo partly drawn),cell-free assay,,,,10 µM,3%
CN(CCN1CCC(OC(=O)Nc2ccccc2-c2ccccc2)CC1)C(=O)c1ccc(CN2CCC(C(N)=O)CC2)cc1,ligand displacement,,radioligand,,1 µM,1%
CC(C)(C)c1ccc(C(=O)Nc2cc(Cl)c(-c3ccccc3)cc2C(=O)O)cc1,ligand displacement,,radioligand,,10 µM,91%
Clc1ccc2c(C3CCN(CCc4c[nH]c5ccccc45)CC3)c[nH]c2c1,ligand displacement,,radioligand,,10 µM,90%
Fc1ccc(C(OCCN2CCN(CCCc3ccccc3)CC2)c2ccc(F)cc2)cc1,transporter uptake,inhibitor,,HEK293,1 µM,89.9%
CCN(CC)CCCC[C@H](NC(=O)[C@H](CC(C)C)NC(=O)[C@H](C)NC(=O)[C@H](Cc1ccccc1)NC(=O)c1ccc(C(C)(C)C)cc1)C(=O)N[C@@H](CO)C(=O)OC,ligand displacement,,radioligand,,10 µM,-13%
CC(C)N1CCC[C@H]1CNC(=O)c1cn(C2CCCC2)c(=O)c2c1c1ccccc1n2C,ligand displacement,,radioligand,,10 µM,28%
